ChEMBL document CHEMBL2086281, “Design, synthesis and 3D-QSAR analysis of novel 2-hydrazinyl-4-morpholinothieno[3,2-d]pyrimidine derivatives as potential antitumor agents” (Eur J Med Chem, 2012)

Columns and labels:
NCI-H460 = assay: Cytotoxicity against human H460 cells assessed as growth inhibition after 72 hrs by MTT assay; type: functional, cell-based; settings: NCI-H460, 72 h
How it was run: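 Cells grown in MEM with 10% FBS. About 4×10^3 cells/well were pre-incubated for 24 h at 37 °C in 5% CO₂, then exposed to compound at the indicated final concentrations for 72 h. MTT was added to 5 µg/mL final for 4 h at 37 °C. IC50 is the mean of three determinations.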

HT-29 = assay: Cytotoxicity against human HT-29 cells assessed as growth inhibition after 72 hrs by MTT assay; type: functional, cell-based; settings: HT-29, 72 h
How it was run: (§1)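 Cells grown in MEM with 10% FBS. About 4×10^3 cells/well were pre-incubated for 24 h at 37 °C in 5% CO₂, then exposed to compound at the indicated final concentrations for 72 h. MTT was added to 5 µg/mL final for 4 h at 37 °C. Formazan was dissolved in DMSO and read at 492 nm, with 630 nm as reference. IC50 is the mean of three determinations.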

MDA-MB-231 = assay: Cytotoxicity against human MDA-MB-231 cells assessed as growth inhibition after 72 hrs by MTT assay; type: functional, cell-based; settings: MDA-MB-231, 72 h; how it was run: as §1
[1] = Cytotoxicity against human U87MG cells assessed as growth inhibition after 72 hrs by MTT assay; type: functional, cell-based, U-87MG ATCC; settings: U-87 MG; how it was run: as §1
NCI-H1975 = assay: Cytotoxicity against human NCI-H1975 cells assessed as growth inhibition after 72 hrs by MTT assay; type: functional, cell-based; settings: NCI-H1975, 72 h; how it was run: as §1

Row | Compound | IC50 (NCI-H460; read-out: IC50) [µM] | IC50 (NCI-H460; read-out: pIC50 (converted)) [µM] | IC50 (HT-29) [µM] | IC50 (MDA-MB-231) [µM] | IC50 [1] [µM] | IC50 (NCI-H1975) [µM]
1 | Clc1ccc(Cn2c(/C=N/Nc3nc(N4CCOCC4)c4sccc4n3)nc3ccccc32)cc1 | 2.6 | 2.63 | 0.77 | 13.9 | 13.4 | 
2 | CC(C)(O)c1cc2nc(N/N=C/c3cn(Cc4ccc(C#N)cc4)c4ccccc34)nc(N3CCOCC3)c2s1 | 4.53 | 4.57 | 2.54 | 6.31 |  | 
3 | CC(C)(O)c1cc2nc(N/N=C/c3cn(Cc4cccc(Cl)c4)c4ccccc34)nc(N3CCOCC3)c2s1 | 0.84 | 0.832 | 0.87 | 3.22 | 8.91 | 23.8
4 | CC(C)(C)c1ccc(Cn2cc(/C=N/Nc3nc(N4CCOCC4)c4sccc4n3)c3ccccc32)cc1 | 0.38 | 0.38 | 1.69 | 1.43 | 11.2 | 8
5 | Clc1ccc(Cn2cc(/C=N/Nc3nc(N4CCOCC4)c4sccc4n3)c3ccccc32)cc1 | 0.36 | 0.355 | 5.76 | 2.7 | 15.6 | 
6 | Clc1ccc(Cn2cc(/C=N/Nc3nc(N4CCOCC4)c4sccc4n3)c3ccccc32)c(Cl)c1 | 5.77 | 5.75 | 46.5 | > 100 |  | 
7 | Clc1cccc(Cn2c(/C=N/Nc3nc(N4CCOCC4)c4sccc4n3)nc3ccccc32)c1 | 4.56 | 4.57 | 1.01 | 37.7 |  | 
8 | N#Cc1cccc(Cn2cc(/C=N/Nc3nc(N4CCOCC4)c4sccc4n3)c3ccccc32)c1 | 0.34 | 0.347 | 4.86 | 2 | 9.68 | 
9 | CC(C)(O)c1cc2nc(N/N=C/c3cn(Cc4c(Cl)cccc4Cl)c4ccccc34)nc(N3CCOCC3)c2s1 | 4.03 | 4.07 | 3.36 | 62.1 |  | 
10 | Clc1ccccc1Cn1cc(/C=N/Nc2nc(N3CCOCC3)c3sccc3n2)c2ccccc21 | 3.98 | 3.98 | > 100 | > 100 |  | 
11 | Clc1cccc(Cn2cc(/C=N/Nc3nc(N4CCOCC4)c4sccc4n3)c3ccccc32)c1 | 0.54 | 0.537 | 2.98 | 9.74 | 5.96 | > 100
12 | COc1cc(/C=N/Nc2nc(N3CCOCC3)nc(N3CCOCC3)n2)cc(OC)c1O | 9.2 |  | 20.2 | > 100 |  | 
13 | CC(C)(O)c1cc2nc(N/N=C/c3cn(Cc4ccc(Cl)cc4)c4ccccc34)nc(N3CCOCC3)c2s1 | 0.55 | 0.55 | 0.87 | 5.14 | 7.43 | 33.8
14 | C(=N\Nc1nc(N2CCOCC2)c2sccc2n1)/c1nc2ccccc2n1Cc1ccccc1 | 25.6 | 25.7 | 1.08 | 21.3 |  | 
15 | CC(C)(C)c1ccc(Cn2c(/C=N/Nc3nc(N4CCOCC4)c4sccc4n3)nc3ccccc32)cc1 | 3.62 | 3.63 | 4.18 | 8.17 |  | 
16 | CC(C)(O)c1cc2nc(NN)nc(N3CCOCC3)c2s1 | 29.7 |  | 56.2 | > 100 |  | 
17 | Clc1cccc(Cn2c(/C=N/Nc3nc(N4CCOCC4)c4sccc4n3)nc3ccccc32)c1Cl | 37.1 | 37.2 | 6.46 | > 100 |  | 

Row | Compound | IC50 (NCI-H460; read-out: IC50) [µM] | IC50 (NCI-H460; read-out: pIC50 (converted)) [µM] | IC50 (HT-29) [µM] | IC50 (MDA-MB-231) [µM] | IC50 [1] [µM] | IC50 (NCI-H1975) [µM]
18 | C(=N\Nc1nc(N2CCOCC2)c2sccc2n1)/c1cn(Cc2ccccc2)c2ccccc12 | 1.41 | 1.41 | 4.7 | 12.4 | > 100 | 42.7
19 | CC(C)(O)c1cc2nc(N/N=C/c3cn(Cc4ccc(F)cc4)c4ccccc34)nc(N3CCOCC3)c2s1 | 1.1 | 1.1 | 1.01 | 1.53 |  | 
20 | CC(C)(O)c1cc2nc(N/N=C/c3cn(Cc4cccc(C#N)c4)c4ccccc34)nc(N3CCOCC3)c2s1 | 0.36 | 0.363 | 1.39 | 5.61 | 6.64 | 
21 | Cc1ccc(Cn2cc(/C=N/Nc3nc(N4CCOCC4)c4sccc4n3)c3ccccc32)cc1 | 0.83 | 0.832 | 3.31 | 9.73 | 4.97 | 33.1
22 | Clc1cccc(Cl)c1Cn1cc(/C=N/Nc2nc(N3CCOCC3)c3sccc3n2)c2ccccc21 | 10.4 | 10.5 | 35.4 | 20.5 |  | 
23 | CC(C)(O)c1cc2nc(N/N=C/c3cn(Cc4ccc(Cl)cc4Cl)c4ccccc34)nc(N3CCOCC3)c2s1 | 8.9 | 8.91 | 5.38 | > 100 |  | 
24 | Clc1ccccc1Cn1c(/C=N/Nc2nc(N3CCOCC3)c3sccc3n2)nc2ccccc21 | 79.4 | 79.4 | 0.4 | > 100 |  | 
25 | Clc1ccc(Cn2cc(/C=N/Nc3nc(N4CCOCC4)c4sccc4n3)c3ccccc32)cc1Cl | 0.74 | 0.741 | 16.2 | > 100 | > 100 | > 100
26 | CC(C)(O)c1cc2nc(N/N=C/c3cn(Cc4cccc(Cl)c4Cl)c4ccccc34)nc(N3CCOCC3)c2s1 | 7.22 | 7.24 | 3.7 | > 100 |  | 
27 | FC(F)(F)c1cccc(Cn2cc(/C=N/Nc3nc(N4CCOCC4)c4sccc4n3)c3ccccc32)c1 | 0.52 | 0.525 | 1.68 | 83.8 | 4.84 | 2.79
28 | CC(C)(O)c1cc2nc(N/N=C/c3cn(Cc4ccccc4F)c4ccccc34)nc(N3CCOCC3)c2s1 | 1.1 | 1.1 | 1.05 | 1.66 | 3.92 | 15.6
29 | N#Cc1ccc(Cn2cc(/C=N/Nc3nc(N4CCOCC4)c4sccc4n3)c3ccccc32)cc1 | 1.62 | 1.62 | 25.5 | > 100 |  | 
30 | C=CCc1cccc(/C=N/NC(=O)CN2CCN(Cc3ccccc3)CC2)c1O [PAC-1] | 3.57 |  | 0.97 | 6.11 |  | 
31 | Fc1ccccc1Cn1cc(/C=N/Nc2nc(N3CCOCC3)c3sccc3n2)c2ccccc21 | 0.86 | 0.871 | 3.28 | 9.24 | 22.6 | > 100
32 | NNc1nc(N2CCOCC2)c2sccc2n1 | 42.2 |  | 23.4 | 63.8 |  | 
33 | CC(C)(O)c1cc2nc(N/N=C/c3cn(Cc4cccc(F)c4)c4ccccc34)nc(N3CCOCC3)c2s1 | 0.42 | 0.427 | 0.38 | 7.2 | 7.82 | 19.7
34 | Fc1ccc(Cn2cc(/C=N/Nc3nc(N4CCOCC4)c4sccc4n3)c3ccccc32)cc1 | 0.41 | 0.407 | 1.79 | 12.3 | 8.83 | > 100
